This is an account of results in ChEMBL document CHEMBL1143009, “D- and L-2',3'-didehydro-2',3'-dideoxy-3'-fluoro-carbocyclic nucleosides: synthesis, anti-HIV activity and mechanism of resistance” (J Med Chem, 2007).

Series [1] has as its system PBMC. The experiment in a line: Cytotoxicity against human PBMC. It counts as cell-based.
The test system of series [2] is Vero. Briefly: Cytotoxicity against African green monkey Vero cells. The format is cell-based. As to conditions: chlorocebus sabaeus.
The subject of series [3] is Human immunodeficiency virus 1. The experiment in a line: Antiviral activity against HIV1 LAV1 in human PBM cells by RT assay. As to conditions: for EC50 / EC90: Human immunodeficiency virus 1, LAV1, PBMC. It counts as functional, organism-based. In outline: (§1)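 Human PBM cells were infected with HIV-1. The strain was LAI by default, or xxBRU where indicated. Antiviral activity was reported as EC50 and EC90.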

Series [4] has as its system Human immunodeficiency virus 1. Briefly: Antiviral activity against lamivudine-resistant HIV1 M184V mutant in human PBMC cells by RT assay. The format is functional, organism-based. In outline:
(§2)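 Human PBM cells infected with lamivudine-resistant HIV-1 M184V and, in parallel, wild-type HIV-1 (xxBRU where footnoted, otherwise LAI). EC50 was determined for each virus, and the mutant EC50 was divided by the wild-type EC50. Carbovir served as positive control.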

Series [5] relates to Human immunodeficiency virus 1. The experiment in a line: Antiviral activity against HIV1 xxBRU in human PBM cells by RT assay. It counts as functional, organism-based. In outline: as §1
Series [6] has as its system Human immunodeficiency virus 1. The experiment in a line: Ratio of EC50 for lamivudine-resistant HIV1 M184V mutant to EC50 for HIV1 […]. It counts as functional. In outline: as §2
Setting [7] is: Human immunodeficiency virus 1, PBMC.
The mark [8] stands for this setting: Human immunodeficiency virus 1, xxBRU, PBMC.

In series [1], `OC[C@H]1C[C@H](n2cnc3c(O)ncnc32)C=C1F` returned an Activity of over 100 µM. The same compound returned an Activity in series [2] of over 100 µM. In addition, in series [3], the ED90 is over 100 µM and the EC50 was over 100 µM.

`Cc1cn([C@@H]2C=C(F)[C@@H](CO)C2)c(=O)[nH]c1=O`: the Activity in series [1] was over 100 µM. For the same compound, the Activity in series [2] was over 100 µM. In series [3], this compound gave an EC50 of 6.4 µM and an EC90 of over 100 µM.

For `Nc1nc2c(ncn2[C@@H]2C=C(F)[C@@H](CO)C2)c(=O)[nH]1`, the Activity in series [1] and in series [2] was over 100 µM in each case. Moreover, the EC50 in series [3] was found to be 20.7 µM. In addition, the EC90 in series [3] was over 100 µM.

On to `Nc1nc2c(ncn2[C@H]2C=C[C@@H](CO)C2)c(=O)[nH]1` [CARBOVIR], for which the EC50 in series [4] (setting [7]) was found to be 0.2 µM; in series [5] (setting [8]) it was 0.087 µM. Also, the EC90 in series [4] (setting [7]) was 1.1 µM. In series [5], this compound came in with an ED90 of 0.27 µM. Further, in series [6], the Ratio came out at 2.3.

In turn, `Nc1ncnc2c1ncn2[C@H]1C=C(F)[C@H](CO)C1` showed an Activity in series [1] of over 100 µM. For the same compound, in series [2], the Activity was over 100 µM. In series [3], this compound came in with an EC50 of 14.8 µM and an EC90 of 40.6 µM.

`Cc1cn([C@H]2C=C(F)[C@H](CO)C2)c(=O)[nH]c1=O`: the Activity in series [1] is over 100 µM. In series [2], this compound displayed an Activity of over 100 µM. In series [3], this compound had an EC50 of 68.8 µM and an EC90 of over 100 µM.

In series [1], `Nc1ccn([C@@H]2C[C@@H](CO)C(F)(F)C2)c(=O)n1` returned an Activity of over 100 µM. Also, in series [2], the Activity was over 100 µM. In series [3], the ED90 is over 100 µM and the EC50 was over 100 µM.

For the compound `Nc1ccn([C@@H]2C=C(F)[C@@H](CO)C2)c(=O)n1`, in series [1], the Activity is over 100 µM. In series [2], this compound had an Activity of over 100 µM. In series [3], this compound had an EC50 of 7.1 µM and an EC90 of 72 µM.

Consider `Nc1ncnc2c1ncn2[C@@H]1C=C(F)[C@@H](CO)C1`, for which the Activity in series [1] and in series [2] was over 100 µM throughout. The compound also returned an EC50 in series [3] of 10.3 µM. This compound also registered an EC90 in series [3] of 33.5 µM.

As to `Nc1ncnc2c1ncn2[C@@H]1C[C@@H](CO)C(F)(F)C1`, the Activity in series [1] is 95.1 µM. The Activity in series [2] was over 100 µM. In series [3], the ED90 is over 100 µM and the EC50 was over 100 µM.

Take `Nc1ccn([C@H]2C=C(F)[C@H](CO)C2)c(=O)n1`: the Activity in series [1] and in series [2] was over 100 µM in each case. In series [3], this compound had an ED90 of over 100 µM. This compound gave an EC50 in series [3] of over 100 µM.

Turning to `Nc1nc2c(ncn2[C@@H]2C[C@@H](CO)C(F)(F)C2)c(=O)[nH]1`, the Activity in series [1] is over 100 µM. For the same compound, in series [2], the Activity was over 100 µM. In addition, in series [3], the ED90 is over 100 µM and the EC50 was over 100 µM.

Compound `Nc1nc2c(ncn2[C@H]2C=C(F)[C@H](CO)C2)c(=O)[nH]1` came in with an ED90 in series [4] of 14.9 µM. Moreover, the EC50 was 3.8 µM in series [4] (setting [7]), 0.098 µM in series [5] (setting [8]) and 0.41 µM in series [3]. Moreover, the 90% effect concentration (EC90) is 0.58 µM in series [5] (setting [8]) and 2.8 µM in series [3]. Moreover, the Activity was 21.1 µM in series [1] and over 100 µM in series [2]. Besides, the Ratio in series [6] came to 38.8.

As to `OC[C@@H]1C[C@@H](n2cnc3c(O)ncnc32)C=C1F`, the Activity in series [1] and in series [2] was over 100 µM throughout. This compound also yielded an ED90 in series [3] of over 100 µM. For the same compound, the EC50 in series [3] is over 100 µM.

For the compound `OC[C@@H]1C[C@@H](n2cnc3c(O)ncnc32)CC1(F)F`, the Activity in series [1] is over 100 µM. In addition, the Activity in series [2] was over 100 µM. In series [3], this compound yielded an ED90 of over 100 µM and an EC50 of over 100 µM.

As for `Cc1cn([C@@H]2C[C@@H](CO)C(F)(F)C2)c(=O)[nH]c1=O`, the Activity in series [1] was over 100 µM. In series [2], this compound gave an Activity of over 100 µM. In series [3], this compound displayed an ED90 of over 100 µM and an EC50 of over 100 µM.
